Measurements published in ChEMBL document CHEMBL5303300, “EUbOPEN Chemogenomics Library - Multiplex” (2023).
Values joined by “and” are separate entries in the source; they are usually repeats but may differ in a detail not shown here. Equal values may be shown once.

Columns and labels:
HEK-293T = assay: Multiplex assay against HEK293T; type: toxicity, cell-based; settings: human, number of replicates 2
How it was run: (§1)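 Hoechst33342, BioTracker Green Microtubule Cytoskeleton Dye, MitoTracker Red and Annexin V Alexa Fluor 680 were added to live cells at seeding, and imaging on a CQ1 microscope at 37°C and 5% CO2 followed compound addition. Gating by CellPathfinder machine learning separated cells into Hoechst high-intensity objects or normal cells, then normal cells into healthy, pyknosed or fragmented nuclei, then pyknosed cells into mitotic or apoptotic. Per cents of healthy-nucleus cells are reported for the tubulin, mitochondrial-mass and membrane-permeability phenotypes.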

U2OS = assay: Multiplex assay against U2OS; type: toxicity, cell-based; settings: human, number of replicates 2; how it was run: as §1
[1] = 24 h, 1 µM, compound concentration 1 uM
[2] = 24 h, 10 µM, compound concentration 10 uM
[3] = 48 h, 1 µM, compound concentration 1 uM
[4] = 48 h, 10 µM, compound concentration 10 uM
[5] = 12 h, 1 µM, compound concentration 1 uM
[6] = 12 h, 10 µM, compound concentration 10 uM

N[C@@H]1c2cccnc2[C@H](OC(=O)N2CCC(n3c(=O)[nH]c4ncccc43)CC2)CC[C@H]1c1cccc(F)c1F [RIMEGEPANT]
Population Pyknosed Nuclei (%) (HEK-293T; [1]): 17% and 7%
Population Tubulin-Different-Phenotype (%) (HEK-293T; [1]): 18% and 20%
Total Cell Count (HEK-293T; [1]): 820 and 1035
Population Apoptotic (%) (HEK-293T; [2]): 48% and 36%
Population Fragmented Nuclei (%) (HEK-293T; [2]): 9% and 8%
Population Healthy Nuclei (%) (HEK-293T; [2]): 84% and 83%
Population Hoechst High Intensity Objects (%) (HEK-293T; [2]): 8%
Population Membrane Permeable-Phenotype (%) (HEK-293T; [2]): 5% and 2%
Population Mitotic Cells (%) (HEK-293T; [2]): 51% and 63%
Population Normal (%) (HEK-293T; [2]): 91%
Population Pyknosed Nuclei (%) (HEK-293T; [2]): 6% and 7%
Population Tubulin-Different-Phenotype (%) (HEK-293T; [2]): 91% and 67%
Total Cell Count (HEK-293T; [2]): 709 and 978
Population Apoptotic (%) (HEK-293T; [3]): 26% and 9%
Population Fragmented Nuclei (%) (HEK-293T; [3]): 12% and 16%
Population Healthy Nuclei (%) (HEK-293T; [3]): 82% and 80%
Population Hoechst High Intensity Objects (%) (HEK-293T; [3]): 7% and 8%
Population Membrane Permeable-Phenotype (%) (HEK-293T; [3]): 4% and 5%
Population Mitochondria Different-Phenotype (%) (HEK-293T; [3]): 0%
Population Mitotic Cells (%) (HEK-293T; [3]): 73% and 90%
Population Normal (%) (HEK-293T; [3]): 92% and 91%
Population Pyknosed Nuclei (%) (HEK-293T; [3]): 4% and 2%
Population Tubulin-Different-Phenotype (%) (HEK-293T; [3]): 7% and 8%
Total Cell Count (HEK-293T; [3]): 2054 and 2768
Population Apoptotic (%) (HEK-293T; [4]): 34% and 14%
Population Fragmented Nuclei (%) (HEK-293T; [4]): 14%
Population Healthy Nuclei (%) (HEK-293T; [4]): 82%
Population Hoechst High Intensity Objects (%) (HEK-293T; [4]): 8% and 10%
Population Membrane Permeable-Phenotype (%) (HEK-293T; [4]): 6%
Population Mitochondria Different-Phenotype (%) (HEK-293T; [4]): 9% and 1%
Population Mitotic Cells (%) (HEK-293T; [4]): 65% and 85%
Population Normal (%) (HEK-293T; [4]): 91% and 89%
Population Pyknosed Nuclei (%) (HEK-293T; [4]): 2% and 3%
Population Tubulin-Different-Phenotype (%) (HEK-293T; [4]): 83% and 44%
Total Cell Count (HEK-293T; [4]): 1243 and 2004
Population Apoptotic (%) (U2OS; [5]): 40% and 54%
Population Fragmented Nuclei (%) (U2OS; [5]): 11% and 5%
Population Healthy Nuclei (%) (U2OS; [5]): 79% and 84%
Population Hoechst High Intensity Objects (%) (U2OS; [5]): 0%
Population Membrane Permeable-Phenotype (%) (U2OS; [5]): 0% and 4%
Population Mitochondria Different-Phenotype (%) (U2OS; [5]): 0% and 1%
Population Mitotic Cells (%) (U2OS; [5]): 60% and 45%
Population Normal (%) (U2OS; [5]): 100%
Population Pyknosed Nuclei (%) (U2OS; [5]): 9%
Population Tubulin-Different-Phenotype (%) (U2OS; [5]): 90% and 65%
Population Apoptotic (%) (U2OS; [6]): 60% and 51%
Population Fragmented Nuclei (%) (U2OS; [6]): 0% and 5%
Population Healthy Nuclei (%) (U2OS; [6]): 88% and 83%
Population Hoechst High Intensity Objects (%) (U2OS; [6]): 0%
Population Membrane Permeable-Phenotype (%) (U2OS; [6]): 0% and 8%
Population Mitochondria Different-Phenotype (%) (U2OS; [6]): 8% and 11%
Population Mitotic Cells (%) (U2OS; [6]): 40% and 48%
Population Normal (%) (U2OS; [6]): 100%
Population Pyknosed Nuclei (%) (U2OS; [6]): 11% and 10%
Population Tubulin-Different-Phenotype (%) (U2OS; [6]): 37% and 34%
Population Apoptotic (%) (U2OS; [1]): 50% and 57%
Population Fragmented Nuclei (%) (U2OS; [1]): 7% and 3%
Population Healthy Nuclei (%) (U2OS; [1]): 82% and 86%
Population Hoechst High Intensity Objects (%) (U2OS; [1]): 0%
Population Membrane Permeable-Phenotype (%) (U2OS; [1]): 2% and 4%
Population Mitochondria Different-Phenotype (%) (U2OS; [1]): 0% and 2%
Population Mitotic Cells (%) (U2OS; [1]): 50% and 42%
Population Normal (%) (U2OS; [1]): 100%
Population Pyknosed Nuclei (%) (U2OS; [1]): 10% and 9%
Population Tubulin-Different-Phenotype (%) (U2OS; [1]): 87% and 71%
Population Apoptotic (%) (U2OS; [2]): 66% and 76%
Population Fragmented Nuclei (%) (U2OS; [2]): 8% and 3%
Population Healthy Nuclei (%) (U2OS; [2]): 79% and 89%
Population Hoechst High Intensity Objects (%) (U2OS; [2]): 0%
Population Membrane Permeable-Phenotype (%) (U2OS; [2]): 0% and 6%
Population Mitochondria Different-Phenotype (%) (U2OS; [2]): 10% and 16%
Population Mitotic Cells (%) (U2OS; [2]): 33% and 24%
Population Normal (%) (U2OS; [2]): 100%
Population Pyknosed Nuclei (%) (U2OS; [2]): 12% and 6%
Population Tubulin-Different-Phenotype (%) (U2OS; [2]): 28% and 27%
Population Apoptotic (%) (U2OS; [3]): 61% and 62%
Population Fragmented Nuclei (%) (U2OS; [3]): 8% and 3%
Population Healthy Nuclei (%) (U2OS; [3]): 77% and 89%
Population Hoechst High Intensity Objects (%) (U2OS; [3]): 0%
Population Membrane Permeable-Phenotype (%) (U2OS; [3]): 1%
Population Mitochondria Different-Phenotype (%) (U2OS; [3]): 2% and 1%
Population Mitotic Cells (%) (U2OS; [3]): 38% and 37%
Population Normal (%) (U2OS; [3]): 100%
Population Pyknosed Nuclei (%) (U2OS; [3]): 14% and 7%
Population Tubulin-Different-Phenotype (%) (U2OS; [3]): 94% and 84%
Population Apoptotic (%) (U2OS; [4]): 53% and 70%
Population Fragmented Nuclei (%) (U2OS; [4]): 3%
Population Healthy Nuclei (%) (U2OS; [4]): 73% and 86%
Population Hoechst High Intensity Objects (%) (U2OS; [4]): 0%
Population Membrane Permeable-Phenotype (%) (U2OS; [4]): 4% and 3%
Population Mitochondria Different-Phenotype (%) (U2OS; [4]): 2% and 9%
Population Mitotic Cells (%) (U2OS; [4]): 46% and 29%
Population Normal (%) (U2OS; [4]): 100%
Population Pyknosed Nuclei (%) (U2OS; [4]): 22% and 9%
Population Tubulin-Different-Phenotype (%) (U2OS; [4]): 30% and 33%
